Results from ChEMBL document CHEMBL1681705, “Optimisation of ITK inhibitors through successive iterative design cycles” (Bioorg Med Chem Lett, 2011).

What was measured:
[1] = target: T1, Tyrosine-protein kinase JAK3 (Homo sapiens) (UniProt P52333); experiment: Inhibition of JAK3 at 1 uM
T1 sequence (whole entry): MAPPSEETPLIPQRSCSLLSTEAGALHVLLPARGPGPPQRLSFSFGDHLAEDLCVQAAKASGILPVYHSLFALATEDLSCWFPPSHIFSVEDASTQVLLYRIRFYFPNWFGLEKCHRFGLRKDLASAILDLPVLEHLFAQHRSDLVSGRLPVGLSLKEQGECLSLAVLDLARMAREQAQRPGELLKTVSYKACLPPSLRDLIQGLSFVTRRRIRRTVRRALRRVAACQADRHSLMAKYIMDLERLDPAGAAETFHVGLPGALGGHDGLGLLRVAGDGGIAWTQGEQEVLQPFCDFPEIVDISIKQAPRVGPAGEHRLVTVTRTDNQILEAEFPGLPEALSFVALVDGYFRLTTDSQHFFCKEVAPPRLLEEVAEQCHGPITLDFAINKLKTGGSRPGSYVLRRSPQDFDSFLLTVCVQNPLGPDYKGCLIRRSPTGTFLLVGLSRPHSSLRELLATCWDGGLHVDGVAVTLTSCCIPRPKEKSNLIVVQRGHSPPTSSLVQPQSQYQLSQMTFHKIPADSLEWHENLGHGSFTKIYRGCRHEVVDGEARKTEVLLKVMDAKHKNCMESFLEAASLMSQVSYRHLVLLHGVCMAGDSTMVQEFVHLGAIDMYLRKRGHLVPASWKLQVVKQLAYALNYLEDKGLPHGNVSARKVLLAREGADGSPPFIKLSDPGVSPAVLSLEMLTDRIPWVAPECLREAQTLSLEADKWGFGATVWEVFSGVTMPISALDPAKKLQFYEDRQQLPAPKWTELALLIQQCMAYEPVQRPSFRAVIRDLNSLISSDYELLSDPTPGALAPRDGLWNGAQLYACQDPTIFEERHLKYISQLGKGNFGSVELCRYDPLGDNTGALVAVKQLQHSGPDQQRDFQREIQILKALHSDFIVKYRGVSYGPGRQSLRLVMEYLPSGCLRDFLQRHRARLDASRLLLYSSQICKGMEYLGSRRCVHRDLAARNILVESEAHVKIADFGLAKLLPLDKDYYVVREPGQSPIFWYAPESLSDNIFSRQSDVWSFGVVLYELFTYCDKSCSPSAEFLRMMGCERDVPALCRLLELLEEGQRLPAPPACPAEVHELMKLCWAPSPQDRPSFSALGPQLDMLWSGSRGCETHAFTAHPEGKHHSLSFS
Procedure, shortened: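 Each selected inhibitor was tested at two concentrations, 0.1 and 1.0 micromolar. Values are reported as inhibition at each concentration.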

[2] = target: MAP kinase-activated protein kinase 2 (Homo sapiens) (UniProt P49137); experiment: Inhibition of MAPKAP-K2 at 1 uM
[3] = target: Mitogen-activated protein kinase 11 (Homo sapiens) (UniProt Q15759); experiment: Inhibition of SAPK2b at 1 uM
[4] = target: Mitogen-activated protein kinase 9 (Homo sapiens) (UniProt P45984); experiment: Inhibition of JNK2a2 at 1 uM; conditions: values are per cent of control
Chain of Mitogen-activated protein kinase 9 (Homo sapiens) (P45984 whole entry, looked up): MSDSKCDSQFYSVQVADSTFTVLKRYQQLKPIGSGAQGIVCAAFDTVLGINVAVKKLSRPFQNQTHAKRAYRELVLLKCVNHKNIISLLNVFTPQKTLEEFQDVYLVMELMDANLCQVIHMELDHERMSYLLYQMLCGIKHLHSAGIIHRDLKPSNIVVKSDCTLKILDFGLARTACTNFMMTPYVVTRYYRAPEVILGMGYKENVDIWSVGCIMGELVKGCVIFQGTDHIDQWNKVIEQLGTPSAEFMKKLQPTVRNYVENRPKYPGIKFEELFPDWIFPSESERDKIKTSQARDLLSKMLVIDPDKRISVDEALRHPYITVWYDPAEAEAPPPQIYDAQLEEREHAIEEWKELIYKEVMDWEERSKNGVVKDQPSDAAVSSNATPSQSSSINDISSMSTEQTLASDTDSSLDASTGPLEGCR

[5] = target: T2, Serine/threonine-protein kinase TBK1 (Homo sapiens) (UniProt Q9UHD2); experiment: Inhibition of TBK1 at 1 uM; values are per cent of control
T2 sequence (whole entry): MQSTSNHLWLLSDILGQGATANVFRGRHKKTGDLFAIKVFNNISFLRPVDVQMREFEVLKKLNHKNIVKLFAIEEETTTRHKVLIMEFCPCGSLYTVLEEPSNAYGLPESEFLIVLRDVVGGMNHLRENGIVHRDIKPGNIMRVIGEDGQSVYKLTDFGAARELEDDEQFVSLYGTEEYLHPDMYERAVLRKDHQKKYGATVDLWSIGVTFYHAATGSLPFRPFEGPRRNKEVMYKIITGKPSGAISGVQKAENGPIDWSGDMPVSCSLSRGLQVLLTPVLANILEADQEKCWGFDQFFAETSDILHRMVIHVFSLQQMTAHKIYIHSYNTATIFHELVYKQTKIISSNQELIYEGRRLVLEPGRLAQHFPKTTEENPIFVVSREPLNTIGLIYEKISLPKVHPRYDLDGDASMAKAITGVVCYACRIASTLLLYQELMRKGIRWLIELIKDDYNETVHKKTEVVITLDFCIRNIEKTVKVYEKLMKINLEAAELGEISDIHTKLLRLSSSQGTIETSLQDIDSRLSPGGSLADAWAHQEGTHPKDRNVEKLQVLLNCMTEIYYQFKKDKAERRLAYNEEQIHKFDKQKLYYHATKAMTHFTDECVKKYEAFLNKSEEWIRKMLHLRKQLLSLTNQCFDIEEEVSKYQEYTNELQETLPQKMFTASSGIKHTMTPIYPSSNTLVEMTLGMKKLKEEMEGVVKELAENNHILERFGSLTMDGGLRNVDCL

[6] = target: ALK tyrosine kinase receptor (Homo sapiens) (UniProt Q9UM73); experiment: Inhibition of ALK at 0.1 uM; values are per cent of control
Chain of ALK tyrosine kinase receptor (Homo sapiens) (Q9UM73 19-1620 limits assumed): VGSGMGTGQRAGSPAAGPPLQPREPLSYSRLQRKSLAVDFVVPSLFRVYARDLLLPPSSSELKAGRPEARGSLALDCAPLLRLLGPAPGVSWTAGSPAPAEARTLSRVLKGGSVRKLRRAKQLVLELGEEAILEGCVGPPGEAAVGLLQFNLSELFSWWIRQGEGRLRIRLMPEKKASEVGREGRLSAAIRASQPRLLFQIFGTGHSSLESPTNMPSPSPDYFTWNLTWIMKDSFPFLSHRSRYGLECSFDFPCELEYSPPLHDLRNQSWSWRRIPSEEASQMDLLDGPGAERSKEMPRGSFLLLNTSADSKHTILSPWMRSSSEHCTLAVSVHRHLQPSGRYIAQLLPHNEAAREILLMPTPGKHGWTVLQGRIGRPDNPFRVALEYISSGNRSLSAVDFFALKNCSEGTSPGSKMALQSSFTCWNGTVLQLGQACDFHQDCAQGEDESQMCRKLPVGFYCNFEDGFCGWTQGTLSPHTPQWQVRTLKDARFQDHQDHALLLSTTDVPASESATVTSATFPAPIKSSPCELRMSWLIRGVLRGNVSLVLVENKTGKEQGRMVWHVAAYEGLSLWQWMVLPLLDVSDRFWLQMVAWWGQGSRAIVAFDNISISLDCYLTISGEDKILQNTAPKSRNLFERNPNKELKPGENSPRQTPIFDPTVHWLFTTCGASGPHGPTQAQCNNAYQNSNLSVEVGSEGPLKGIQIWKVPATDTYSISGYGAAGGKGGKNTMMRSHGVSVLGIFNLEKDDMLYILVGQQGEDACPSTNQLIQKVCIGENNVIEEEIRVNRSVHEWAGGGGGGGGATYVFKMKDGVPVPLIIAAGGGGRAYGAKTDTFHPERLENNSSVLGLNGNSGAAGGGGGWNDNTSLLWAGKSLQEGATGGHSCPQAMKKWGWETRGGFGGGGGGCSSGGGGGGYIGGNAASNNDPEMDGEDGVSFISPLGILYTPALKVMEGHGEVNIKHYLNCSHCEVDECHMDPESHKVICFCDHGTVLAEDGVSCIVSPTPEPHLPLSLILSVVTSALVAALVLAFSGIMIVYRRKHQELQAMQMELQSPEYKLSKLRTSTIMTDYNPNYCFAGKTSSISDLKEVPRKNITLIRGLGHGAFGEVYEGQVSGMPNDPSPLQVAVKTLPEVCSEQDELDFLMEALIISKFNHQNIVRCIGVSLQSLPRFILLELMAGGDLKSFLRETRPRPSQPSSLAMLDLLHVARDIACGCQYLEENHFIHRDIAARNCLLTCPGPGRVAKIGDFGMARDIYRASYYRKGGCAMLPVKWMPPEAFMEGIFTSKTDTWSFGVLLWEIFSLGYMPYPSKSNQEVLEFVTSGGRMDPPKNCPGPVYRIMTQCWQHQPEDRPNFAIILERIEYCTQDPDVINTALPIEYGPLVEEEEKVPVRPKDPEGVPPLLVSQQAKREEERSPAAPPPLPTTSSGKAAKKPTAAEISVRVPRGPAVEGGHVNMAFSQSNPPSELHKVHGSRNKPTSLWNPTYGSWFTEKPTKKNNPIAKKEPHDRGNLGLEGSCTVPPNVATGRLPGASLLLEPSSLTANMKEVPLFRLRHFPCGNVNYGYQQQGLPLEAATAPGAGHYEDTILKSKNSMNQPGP

[7] = target: Serine/threonine-protein kinase PLK2 (Homo sapiens) (UniProt Q9NYY3); experiment: Inhibition of Snk at 0.1 uM; values are per cent of control
Chain of Serine/threonine-protein kinase PLK2 (Homo sapiens) (Q9NYY3 whole entry, looked up): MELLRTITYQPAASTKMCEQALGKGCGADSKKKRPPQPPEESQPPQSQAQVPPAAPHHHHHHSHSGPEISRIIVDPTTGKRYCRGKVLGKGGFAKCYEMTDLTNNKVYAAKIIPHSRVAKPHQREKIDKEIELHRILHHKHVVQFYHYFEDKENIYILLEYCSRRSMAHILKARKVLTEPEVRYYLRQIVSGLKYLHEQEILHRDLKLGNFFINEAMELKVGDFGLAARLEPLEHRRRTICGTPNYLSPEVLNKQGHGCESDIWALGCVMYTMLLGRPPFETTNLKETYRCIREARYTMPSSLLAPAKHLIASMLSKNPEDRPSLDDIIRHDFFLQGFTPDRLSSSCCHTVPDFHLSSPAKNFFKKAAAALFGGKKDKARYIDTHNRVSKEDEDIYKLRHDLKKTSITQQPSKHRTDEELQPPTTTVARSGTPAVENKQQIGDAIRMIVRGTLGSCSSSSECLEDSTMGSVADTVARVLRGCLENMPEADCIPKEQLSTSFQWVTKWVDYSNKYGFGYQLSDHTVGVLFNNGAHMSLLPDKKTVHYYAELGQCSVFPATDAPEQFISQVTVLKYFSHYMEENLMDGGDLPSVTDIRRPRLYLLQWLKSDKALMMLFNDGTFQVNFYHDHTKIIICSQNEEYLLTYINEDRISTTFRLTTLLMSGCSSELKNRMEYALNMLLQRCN

[8] = target: RAF proto-oncogene serine/threonine-protein kinase (Homo sapiens) (UniProt P04049); experiment: Inhibition of c-RAF at 1 uM; values are per cent of control
Chain of RAF proto-oncogene serine/threonine-protein kinase (Homo sapiens) (P04049 whole entry): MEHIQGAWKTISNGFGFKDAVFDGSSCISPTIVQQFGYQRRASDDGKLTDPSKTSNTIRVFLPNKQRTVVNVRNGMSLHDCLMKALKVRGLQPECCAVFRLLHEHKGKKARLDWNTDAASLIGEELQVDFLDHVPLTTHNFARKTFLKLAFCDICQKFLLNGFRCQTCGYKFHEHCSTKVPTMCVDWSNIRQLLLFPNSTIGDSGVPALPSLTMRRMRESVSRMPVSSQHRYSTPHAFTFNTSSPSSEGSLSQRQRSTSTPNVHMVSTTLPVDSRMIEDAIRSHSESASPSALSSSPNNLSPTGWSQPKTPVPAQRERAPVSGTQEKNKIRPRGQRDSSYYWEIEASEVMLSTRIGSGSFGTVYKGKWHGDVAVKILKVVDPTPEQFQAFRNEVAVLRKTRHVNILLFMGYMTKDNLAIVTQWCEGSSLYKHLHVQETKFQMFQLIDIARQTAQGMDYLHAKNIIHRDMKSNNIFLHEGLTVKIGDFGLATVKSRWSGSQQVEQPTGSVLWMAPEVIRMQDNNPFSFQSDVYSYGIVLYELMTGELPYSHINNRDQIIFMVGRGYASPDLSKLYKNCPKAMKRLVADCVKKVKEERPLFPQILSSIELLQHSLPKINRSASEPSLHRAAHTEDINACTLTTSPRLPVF

[9] = target: Fibroblast growth factor receptor 2 (Homo sapiens) (UniProt P21802); experiment: Inhibition of FGFR2 at 1 uM; values are per cent of control
Chain of Fibroblast growth factor receptor 2 (Homo sapiens) (P21802 22-821 limits assumed): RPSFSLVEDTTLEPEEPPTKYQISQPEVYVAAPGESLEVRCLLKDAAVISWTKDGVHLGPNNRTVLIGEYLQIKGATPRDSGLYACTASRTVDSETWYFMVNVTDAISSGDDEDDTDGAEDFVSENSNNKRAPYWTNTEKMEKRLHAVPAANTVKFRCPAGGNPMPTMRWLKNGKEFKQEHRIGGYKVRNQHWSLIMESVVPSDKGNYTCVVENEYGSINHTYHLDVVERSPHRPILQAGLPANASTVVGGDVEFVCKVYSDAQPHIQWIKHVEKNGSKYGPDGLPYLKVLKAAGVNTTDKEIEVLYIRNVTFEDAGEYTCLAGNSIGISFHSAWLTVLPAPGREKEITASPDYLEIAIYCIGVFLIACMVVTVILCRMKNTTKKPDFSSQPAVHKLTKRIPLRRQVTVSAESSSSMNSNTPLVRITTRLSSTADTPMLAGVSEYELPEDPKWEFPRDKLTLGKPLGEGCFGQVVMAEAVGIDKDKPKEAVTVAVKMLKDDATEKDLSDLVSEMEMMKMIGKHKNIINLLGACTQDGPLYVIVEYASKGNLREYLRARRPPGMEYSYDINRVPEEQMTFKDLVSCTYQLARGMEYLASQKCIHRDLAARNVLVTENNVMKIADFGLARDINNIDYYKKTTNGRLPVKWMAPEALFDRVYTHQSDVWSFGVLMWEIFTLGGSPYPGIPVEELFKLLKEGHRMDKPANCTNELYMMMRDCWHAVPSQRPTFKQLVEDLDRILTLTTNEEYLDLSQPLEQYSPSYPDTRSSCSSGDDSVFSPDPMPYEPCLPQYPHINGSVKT

[10] = target: Tyrosine-protein kinase JAK2 (Homo sapiens) (UniProt O60674); experiment: Inhibition of JAK2 at 0.1 uM; values are per cent of control
[11] = target: T1, Tyrosine-protein kinase JAK3 (Homo sapiens); experiment: Inhibition of JAK3 at 0.1 uM; values are per cent of control
[12] = target: MAP kinase-interacting serine/threonine-protein kinase 2 (Homo sapiens) (UniProt Q9HBH9); experiment: Inhibition of Mnk2 at 0.1 uM; values are per cent of control
Chain of MAP kinase-interacting serine/threonine-protein kinase 2 (Homo sapiens) (Q9HBH9 whole entry, looked up): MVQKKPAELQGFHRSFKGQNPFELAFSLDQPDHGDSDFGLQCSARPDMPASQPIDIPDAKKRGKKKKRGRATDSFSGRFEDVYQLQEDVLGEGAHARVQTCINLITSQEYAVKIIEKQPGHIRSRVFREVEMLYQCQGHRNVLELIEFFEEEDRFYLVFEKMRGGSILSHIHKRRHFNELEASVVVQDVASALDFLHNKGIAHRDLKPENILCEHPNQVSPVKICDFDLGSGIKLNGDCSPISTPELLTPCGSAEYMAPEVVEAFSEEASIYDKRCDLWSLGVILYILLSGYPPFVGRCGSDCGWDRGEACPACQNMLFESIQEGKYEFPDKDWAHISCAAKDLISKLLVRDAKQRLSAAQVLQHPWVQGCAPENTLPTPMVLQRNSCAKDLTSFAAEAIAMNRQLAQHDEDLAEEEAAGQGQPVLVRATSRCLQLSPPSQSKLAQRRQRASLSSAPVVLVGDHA

[13] = target: Mitogen-activated protein kinase 1 (Homo sapiens) (UniProt P28482); experiment: Inhibition of MAPK1 at 0.1 uM; values are per cent of control
Chain of Mitogen-activated protein kinase 1 (Homo sapiens) (P28482 whole entry): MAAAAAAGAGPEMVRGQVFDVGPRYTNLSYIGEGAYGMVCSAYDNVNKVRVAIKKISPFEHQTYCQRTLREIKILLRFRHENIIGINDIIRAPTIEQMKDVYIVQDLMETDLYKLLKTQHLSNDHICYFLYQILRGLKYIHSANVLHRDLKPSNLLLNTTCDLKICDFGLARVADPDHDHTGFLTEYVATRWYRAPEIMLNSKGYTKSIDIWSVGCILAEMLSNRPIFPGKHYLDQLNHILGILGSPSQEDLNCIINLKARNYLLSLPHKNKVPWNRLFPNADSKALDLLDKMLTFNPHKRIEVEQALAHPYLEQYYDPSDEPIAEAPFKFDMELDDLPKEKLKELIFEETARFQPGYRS

Cc1ccc2cc(-c3n[nH]c4ccc(NC5CCN(Cc6ccccc6)CC5)cc34)[nH]c2c1 showed an inhibition [1] of 5%, an inhibition [2] of 93% and an inhibition [3] of 86%. It also gave a residual activity [4] of 88%, a residual activity [5] of 9% and a residual activity [6] of 47%. For the same compound, the residual activity [7] was 78%, the residual activity [8] was 90% and the residual activity [9] was 4%. For the same compound, the residual activity [10] was 16%, the residual activity [11] was 52% and the residual activity [12] was 101%. For the same compound, the residual activity [13] was 88%.

Cc1ccc2cc(-c3n[nH]c4ccc(NC5CCNC5)cc34)[nH]c2c1 (stereo unspecified) was tested, and the inhibition [1] was 8%, the inhibition [2] was 48% and the inhibition [3] was 91%. The residual activity [4] was 87%, the residual activity [5] was 2% and the residual activity [6] was 27%. It also gave a residual activity [7] of 90%, a residual activity [8] of 90% and a residual activity [9] of 1%. The residual activity [10] was 2%, the residual activity [11] was 25% and the residual activity [12] was 52%. For the same compound, the residual activity [13] was 85%.
